Measurements reported in ChEMBL document CHEMBL1145855, “Computer-aided selection of potential antihypertensive compounds with dual mechanism of action” (J Med Chem, 2003).

Columns and labels:
[1] = target: Angiotensin-converting enzyme (Homo sapiens, UniProt P12821); experiment: Inhibitory activity against Angiotensin I converting enzyme (ACE) from human blood serum
Neprilysin [2] = target: T1, Neprilysin (Rattus norvegicus, UniProt P07861); experiment: Inhibitory activity against neutral endopeptidase (NEP) from rat cortex brain membrane
T1 sequence (P07861 whole entry): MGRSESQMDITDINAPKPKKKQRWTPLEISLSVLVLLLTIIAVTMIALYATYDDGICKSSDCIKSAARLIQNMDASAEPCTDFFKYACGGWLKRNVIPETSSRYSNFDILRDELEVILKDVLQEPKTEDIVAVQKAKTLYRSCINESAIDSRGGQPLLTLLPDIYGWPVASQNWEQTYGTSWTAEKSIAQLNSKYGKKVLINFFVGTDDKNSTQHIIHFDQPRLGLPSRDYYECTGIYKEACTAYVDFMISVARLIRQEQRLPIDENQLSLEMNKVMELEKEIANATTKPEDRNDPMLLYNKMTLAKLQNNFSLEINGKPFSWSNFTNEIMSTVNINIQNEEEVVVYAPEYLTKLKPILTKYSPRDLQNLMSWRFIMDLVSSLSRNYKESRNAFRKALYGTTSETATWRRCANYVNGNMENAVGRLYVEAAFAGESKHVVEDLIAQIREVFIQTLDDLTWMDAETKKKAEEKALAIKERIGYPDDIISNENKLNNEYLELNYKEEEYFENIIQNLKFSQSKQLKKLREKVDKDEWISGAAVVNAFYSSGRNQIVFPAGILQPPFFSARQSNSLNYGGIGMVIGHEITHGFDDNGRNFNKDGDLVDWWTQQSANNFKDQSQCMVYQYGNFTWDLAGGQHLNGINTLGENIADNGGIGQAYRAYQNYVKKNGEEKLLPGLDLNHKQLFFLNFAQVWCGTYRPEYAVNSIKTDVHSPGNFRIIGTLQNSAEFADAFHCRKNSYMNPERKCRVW
Method in brief: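 Rat cortex brain membrane suspension in 50 mM Tris-HCl pH 7.5, with six to eight inhibitor concentrations (10^-2 to 10^-6 M). Preincubated 20 min at 37 °C, then Suc-Ala-Ala-Phe-MCA (20 µM final) added for 120-180 min at 37 °C; stopped with pH 4.0 acetate. Released 4-methylcoumarinyl-7-amine read at Ex 383/Em 455 nm; % inhibition versus control; IC50.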

[3] = target: T2, Angiotensin-converting enzyme (Rattus norvegicus, UniProt P47820); experiment: Inhibitory activity against Angiotensin I converting enzyme (ACE) from rat cortex brain membrane
T2 sequence (P47820 whole entry): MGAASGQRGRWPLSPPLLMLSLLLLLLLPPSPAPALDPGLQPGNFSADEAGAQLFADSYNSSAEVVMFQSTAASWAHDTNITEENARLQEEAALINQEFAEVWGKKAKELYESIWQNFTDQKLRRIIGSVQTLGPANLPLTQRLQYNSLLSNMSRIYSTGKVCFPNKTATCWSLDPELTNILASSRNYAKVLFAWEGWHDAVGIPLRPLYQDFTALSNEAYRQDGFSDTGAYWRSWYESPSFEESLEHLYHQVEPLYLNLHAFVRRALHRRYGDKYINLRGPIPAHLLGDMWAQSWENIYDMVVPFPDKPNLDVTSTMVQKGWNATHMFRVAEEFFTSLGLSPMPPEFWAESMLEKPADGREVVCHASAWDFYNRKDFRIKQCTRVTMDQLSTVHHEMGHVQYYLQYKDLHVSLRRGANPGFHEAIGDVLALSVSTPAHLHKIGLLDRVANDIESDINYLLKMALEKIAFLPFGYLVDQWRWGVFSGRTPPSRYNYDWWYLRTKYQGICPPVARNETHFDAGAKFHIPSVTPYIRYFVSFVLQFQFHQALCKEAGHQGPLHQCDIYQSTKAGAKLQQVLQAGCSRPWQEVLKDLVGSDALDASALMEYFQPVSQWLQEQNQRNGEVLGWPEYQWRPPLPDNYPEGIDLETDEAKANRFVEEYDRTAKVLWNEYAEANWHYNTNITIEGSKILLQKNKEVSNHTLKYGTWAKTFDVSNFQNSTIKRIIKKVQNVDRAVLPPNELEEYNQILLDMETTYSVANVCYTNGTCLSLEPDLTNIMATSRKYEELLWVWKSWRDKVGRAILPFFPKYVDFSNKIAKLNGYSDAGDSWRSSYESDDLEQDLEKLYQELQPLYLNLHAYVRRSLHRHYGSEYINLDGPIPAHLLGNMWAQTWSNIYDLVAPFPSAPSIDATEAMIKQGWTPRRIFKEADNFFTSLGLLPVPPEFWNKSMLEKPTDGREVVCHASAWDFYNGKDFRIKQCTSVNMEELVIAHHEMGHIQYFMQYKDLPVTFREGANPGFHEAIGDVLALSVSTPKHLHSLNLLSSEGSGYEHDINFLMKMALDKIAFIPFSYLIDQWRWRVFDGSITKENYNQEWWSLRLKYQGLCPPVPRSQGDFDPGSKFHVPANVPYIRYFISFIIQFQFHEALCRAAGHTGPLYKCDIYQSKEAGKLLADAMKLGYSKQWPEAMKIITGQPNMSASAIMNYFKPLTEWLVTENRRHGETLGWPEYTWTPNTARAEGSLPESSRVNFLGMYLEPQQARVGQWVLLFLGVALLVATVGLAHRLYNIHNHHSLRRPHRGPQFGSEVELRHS
Method in brief: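 Enzyme source was human serum (diluted 1:5) or rat cortex brain membrane suspension, in 70 mM potassium phosphate pH 8.3 with 300 mM NaCl. Compound (10^-3 to 10^-8 M) preincubated 20 min at 37 °C, then 25 µM Hip-His-Leu added for 120 min; stopped with NaOH.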

Neprilysin [4] = target: Neprilysin (Homo sapiens, UniProt P08473); experiment: Inhibitory activity against neutral endopeptidase (NEP) from human blood serum
Sequence of Neprilysin (Homo sapiens, UniProt P08473) (P08473 whole entry): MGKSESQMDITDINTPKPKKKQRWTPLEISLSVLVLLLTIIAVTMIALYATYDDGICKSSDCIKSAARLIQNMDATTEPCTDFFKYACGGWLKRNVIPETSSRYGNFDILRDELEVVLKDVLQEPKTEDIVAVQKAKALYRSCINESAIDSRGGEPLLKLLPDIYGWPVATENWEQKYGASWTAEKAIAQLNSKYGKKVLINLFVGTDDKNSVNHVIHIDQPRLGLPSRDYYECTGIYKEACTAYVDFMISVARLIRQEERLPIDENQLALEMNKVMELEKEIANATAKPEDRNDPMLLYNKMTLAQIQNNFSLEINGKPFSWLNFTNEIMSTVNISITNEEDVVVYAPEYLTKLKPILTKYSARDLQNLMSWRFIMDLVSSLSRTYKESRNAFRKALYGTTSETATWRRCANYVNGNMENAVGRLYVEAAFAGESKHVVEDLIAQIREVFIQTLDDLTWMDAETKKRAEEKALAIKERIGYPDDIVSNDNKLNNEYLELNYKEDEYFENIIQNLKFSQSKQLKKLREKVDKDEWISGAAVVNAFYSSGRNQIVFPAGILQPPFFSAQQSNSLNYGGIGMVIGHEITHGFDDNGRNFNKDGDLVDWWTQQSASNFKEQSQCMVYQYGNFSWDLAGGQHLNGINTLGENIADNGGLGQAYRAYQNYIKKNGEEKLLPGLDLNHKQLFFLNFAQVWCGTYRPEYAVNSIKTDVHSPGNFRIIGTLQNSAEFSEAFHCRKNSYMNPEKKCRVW
Method in brief: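 Human serum (diluted 1:5) as enzyme source, with the test compound at six to eight concentrations from 10^-2 to 10^-6 M, in 50 mM Tris-HCl pH 7.5. Preincubated 20 min at 37 °C. Suc-Ala-Ala-Phe-MCA added (20 µM final) and incubated 120-180 min at 37 °C. Stopped with 20 mM sodium acetate pH 4.0. Released 4-methylcoumarinyl-7-amine read at Ex 383/Em 455 nm. Percent inhibition taken against the no-inhibitor control; IC50 derived.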

[5] = target: Angiotensin-converting enzyme (Bos taurus) (UniProt P12820); experiment: Inhibitory activity of compound at 1*10e-4 M against Angiotensin I converting enzyme (ACE) from bovine kidney
Sequence of Angiotensin-converting enzyme (Bos taurus) (P12820 whole entry, looked up): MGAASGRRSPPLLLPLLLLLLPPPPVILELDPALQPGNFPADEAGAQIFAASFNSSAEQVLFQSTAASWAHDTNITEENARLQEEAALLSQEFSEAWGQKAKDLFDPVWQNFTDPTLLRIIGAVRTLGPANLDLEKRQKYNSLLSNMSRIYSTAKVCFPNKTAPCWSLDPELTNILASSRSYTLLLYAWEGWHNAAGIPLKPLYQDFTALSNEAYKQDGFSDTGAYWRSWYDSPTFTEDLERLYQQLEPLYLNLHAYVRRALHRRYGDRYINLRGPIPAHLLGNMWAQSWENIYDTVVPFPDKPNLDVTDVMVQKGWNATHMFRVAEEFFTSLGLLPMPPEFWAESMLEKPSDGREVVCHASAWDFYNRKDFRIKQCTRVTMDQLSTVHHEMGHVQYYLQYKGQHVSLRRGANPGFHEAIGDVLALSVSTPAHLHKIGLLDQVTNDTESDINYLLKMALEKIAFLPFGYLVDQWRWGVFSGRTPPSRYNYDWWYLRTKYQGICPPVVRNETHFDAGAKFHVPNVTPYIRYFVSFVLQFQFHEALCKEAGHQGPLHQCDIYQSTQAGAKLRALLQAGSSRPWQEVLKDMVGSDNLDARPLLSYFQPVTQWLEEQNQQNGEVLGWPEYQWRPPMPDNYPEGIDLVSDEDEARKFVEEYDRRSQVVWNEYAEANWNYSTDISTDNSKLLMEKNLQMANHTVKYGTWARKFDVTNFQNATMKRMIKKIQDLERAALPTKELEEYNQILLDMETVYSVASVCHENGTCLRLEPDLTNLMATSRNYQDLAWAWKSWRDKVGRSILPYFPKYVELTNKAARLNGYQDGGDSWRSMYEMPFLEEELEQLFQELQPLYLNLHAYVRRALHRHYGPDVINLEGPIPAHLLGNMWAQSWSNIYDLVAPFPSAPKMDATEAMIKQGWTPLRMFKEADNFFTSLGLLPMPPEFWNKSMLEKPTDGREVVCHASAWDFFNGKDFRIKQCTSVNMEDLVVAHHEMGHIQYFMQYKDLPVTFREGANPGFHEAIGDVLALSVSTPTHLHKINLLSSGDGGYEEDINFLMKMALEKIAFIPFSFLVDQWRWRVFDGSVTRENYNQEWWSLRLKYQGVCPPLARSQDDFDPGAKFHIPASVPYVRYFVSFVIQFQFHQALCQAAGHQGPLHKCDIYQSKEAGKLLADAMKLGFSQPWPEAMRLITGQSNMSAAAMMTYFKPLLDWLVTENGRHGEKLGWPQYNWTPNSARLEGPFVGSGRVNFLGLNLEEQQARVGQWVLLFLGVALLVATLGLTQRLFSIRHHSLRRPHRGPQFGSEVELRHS

Sequence of Angiotensin-converting enzyme (Homo sapiens, UniProt P12821) (P12821 whole entry): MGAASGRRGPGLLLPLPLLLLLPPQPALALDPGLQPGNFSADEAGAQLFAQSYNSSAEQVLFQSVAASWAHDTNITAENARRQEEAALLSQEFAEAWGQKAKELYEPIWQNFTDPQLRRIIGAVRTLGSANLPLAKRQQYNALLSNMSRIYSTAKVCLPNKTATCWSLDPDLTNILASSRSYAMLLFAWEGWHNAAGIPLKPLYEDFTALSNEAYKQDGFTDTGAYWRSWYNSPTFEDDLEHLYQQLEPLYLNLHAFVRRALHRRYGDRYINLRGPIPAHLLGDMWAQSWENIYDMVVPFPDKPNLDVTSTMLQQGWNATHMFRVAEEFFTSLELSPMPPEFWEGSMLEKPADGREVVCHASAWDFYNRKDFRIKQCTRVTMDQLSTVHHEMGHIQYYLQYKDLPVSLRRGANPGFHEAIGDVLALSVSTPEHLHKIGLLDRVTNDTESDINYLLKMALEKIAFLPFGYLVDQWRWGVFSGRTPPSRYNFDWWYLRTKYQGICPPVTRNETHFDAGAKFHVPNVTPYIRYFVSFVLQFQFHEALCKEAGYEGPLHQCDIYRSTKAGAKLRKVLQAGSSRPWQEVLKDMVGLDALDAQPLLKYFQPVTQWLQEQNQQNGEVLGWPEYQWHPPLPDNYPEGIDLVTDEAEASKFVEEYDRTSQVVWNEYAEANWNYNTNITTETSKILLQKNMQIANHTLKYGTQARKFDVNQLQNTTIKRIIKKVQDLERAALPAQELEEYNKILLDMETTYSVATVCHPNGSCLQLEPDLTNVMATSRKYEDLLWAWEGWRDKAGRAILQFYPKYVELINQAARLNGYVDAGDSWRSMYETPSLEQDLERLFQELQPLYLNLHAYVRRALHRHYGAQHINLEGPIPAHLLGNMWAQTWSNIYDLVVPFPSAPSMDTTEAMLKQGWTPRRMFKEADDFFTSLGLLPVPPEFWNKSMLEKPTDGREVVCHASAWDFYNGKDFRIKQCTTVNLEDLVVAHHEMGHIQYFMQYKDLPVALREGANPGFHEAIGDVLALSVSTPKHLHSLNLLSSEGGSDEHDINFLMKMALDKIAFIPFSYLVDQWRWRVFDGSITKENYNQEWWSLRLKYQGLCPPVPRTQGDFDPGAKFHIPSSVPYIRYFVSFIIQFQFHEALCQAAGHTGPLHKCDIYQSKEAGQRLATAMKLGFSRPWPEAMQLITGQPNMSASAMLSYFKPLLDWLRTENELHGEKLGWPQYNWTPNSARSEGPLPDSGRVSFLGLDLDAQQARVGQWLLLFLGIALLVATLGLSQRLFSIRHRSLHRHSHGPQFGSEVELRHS

CC(=O)SCC(C)C(=O)NCc1ccccc1 (configuration not stated)
IC50 [1]: 200 µM | IC50 (Neprilysin [2]): 200 µM | IC50 [3]: 100 µM | IC50 (Neprilysin [4]): 20 µM

CC(=O)SCC(C)C(=O)Nc1ccccc1 (configuration not stated)
IC50 [1]: 2 µM | IC50 (Neprilysin [2]): 200 µM | IC50 [3]: 1 µM | IC50 (Neprilysin [4]): 20 µM

O=C(O)CCCNCP(=O)(O)CCc1ccccc1
IC50 [1]: 100 µM | inhibition [5]: 18% | IC50 (Neprilysin [2]): 2000 µM | IC50 [3]: 100 µM

CC1CCCC(C(=O)O)N1C(=O)CCS (configuration not stated)
IC50 [1]: 0.02 µM | IC50 (Neprilysin [2]): 2000 µM | IC50 [3]: 0.1 µM

CC(C)C[C@H](NP(=O)(O)O[C@@H]1O[C@@H](C)[C@H](O)[C@@H](O)[C@H]1O)C(=O)N[C@@H](Cc1c[nH]c2ccccc12)C(=O)O [PHOSPHORAMIDON]
IC50 (Neprilysin [2]): 0.2 µM | IC50 (Neprilysin [4]): 0.1 µM
